Laboratory results from ChEMBL document CHEMBL1158482, “Dopamine D2, D3, and D4 selective phenylpiperazines as molecular probes to explore the origins of subtype specific receptor binding” (J Med Chem, 2009).

Assays:
Type in all cases: cell-based
[1] = biological target: D(3) dopamine receptor (Homo sapiens, UniProt P35462, H349A); assay: Displacement of [3H]spiperone from human cloned dopamine D3 receptor H6.55A mutant expressed in HEK293 cells
[2] = biological target: D(3) dopamine receptor (Homo sapiens, UniProt P35462, V87F); assay: Displacement of [3H]spiperone from human cloned dopamine D3 receptor V2.61F mutant expressed in HEK293 cells
Chain of D(3) dopamine receptor (Homo sapiens, UniProt P35462, V87F) (P35462 as listed by the source V87F): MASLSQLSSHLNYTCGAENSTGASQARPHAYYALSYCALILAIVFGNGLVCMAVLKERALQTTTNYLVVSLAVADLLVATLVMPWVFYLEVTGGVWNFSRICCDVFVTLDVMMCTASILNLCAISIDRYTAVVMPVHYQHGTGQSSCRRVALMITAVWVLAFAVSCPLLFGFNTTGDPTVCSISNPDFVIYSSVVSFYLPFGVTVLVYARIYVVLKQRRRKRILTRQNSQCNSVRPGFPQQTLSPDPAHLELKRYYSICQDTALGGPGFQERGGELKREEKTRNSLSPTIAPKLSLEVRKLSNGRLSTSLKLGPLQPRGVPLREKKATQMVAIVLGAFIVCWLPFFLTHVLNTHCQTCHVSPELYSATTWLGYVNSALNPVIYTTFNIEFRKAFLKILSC

[3] = tested on: HEK293; assay: Selectivity ratio of Ki for human cloned dopamine D3 receptor V2.61F/FV3.28,3.29LM mutant to Ki for wild type human cloned dopamine D3 receptor expressed in HEK293 cells
How it was run: (§1)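 Wild-type or mutant receptor cDNA transiently transfected into HEK-293 cells, which were grown in MEM with 10% FBS at 37 °C and 5% CO2 and harvested 48 h after transfection. Membranes were homogenised and pelleted at 50000g. Competition against [3H]spiperone (0.1-0.7 nM final) used 20-200 μg/mL protein. Ki was derived from EC50, 2-18 independent experiments in triplicate. Ratios are mutant Ki over wild-type Ki.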

[4] = tested on: HEK293; assay: Selectivity ratio of Ki for human cloned dopamine D2L receptor L2.64F mutant to Ki for wild type human cloned dopamine D2L receptor expressed in HEK293 cells; how it was run: as §1
[5] = tested on: HEK293; assay: Selectivity ratio of Ki for human cloned dopamine D3 receptor L2.64F mutant to Ki for wild type human cloned dopamine D3 receptor expressed in HEK293 cells; how it was run: as §1
[6] = Displacement of [3H]spiperone from human cloned dopamine D2L receptor FV3.28,3.29LM mutant expressed in HEK293 cells
How it was run: (§2)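 Wild-type or mutant receptor cDNA transiently transfected into HEK-293 cells (CaHPO4 or TransIT-293), grown in MEM with 10% FBS at 37 °C, 5% CO2, harvested 48 h post-transfection. Membranes prepared by homogenization and spin at 50000g.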

[7] = biological target: D(2) dopamine receptor (Homo sapiens, UniProt P14416, E181V/I183S); assay: Displacement of [3H]spiperone from human cloned dopamine D2L receptor E181V/I183S mutant expressed in HEK293 cells; how it was run: as §1
Chain of D(2) dopamine receptor (Homo sapiens, UniProt P14416, E181V/I183S) (P14416 whole entry E181V/I183S): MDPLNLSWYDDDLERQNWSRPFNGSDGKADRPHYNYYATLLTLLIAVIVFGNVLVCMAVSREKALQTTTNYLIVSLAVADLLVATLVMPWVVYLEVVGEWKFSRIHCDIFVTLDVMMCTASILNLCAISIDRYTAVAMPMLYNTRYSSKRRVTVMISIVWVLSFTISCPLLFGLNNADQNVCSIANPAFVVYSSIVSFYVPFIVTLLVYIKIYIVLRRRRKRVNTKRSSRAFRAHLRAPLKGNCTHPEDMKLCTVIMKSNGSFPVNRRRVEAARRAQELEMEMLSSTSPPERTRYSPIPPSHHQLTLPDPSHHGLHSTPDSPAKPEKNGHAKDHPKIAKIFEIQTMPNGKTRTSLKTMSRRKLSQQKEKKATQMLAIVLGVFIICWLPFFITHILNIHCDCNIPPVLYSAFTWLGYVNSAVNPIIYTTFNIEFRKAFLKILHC

[8] = tested on: HEK293; assay: Selectivity ratio of Ki for human cloned dopamine D3 receptor H6.55A mutant to Ki for wild type human cloned dopamine D3 receptor expressed in HEK293 cells; how it was run: as §1
[9] = tested on: CHO; assay: Selectivity ratio of Ki for human cloned dopamine D2L receptor to Ki for human cloned dopamine D4 receptor expressed in CHO cells
[10] = Displacement of [3H]spiperone from human cloned dopamine D2L receptor H6.55F mutant expressed in HEK293 cells; how it was run: as §2
[11] = biological target: T1, D(2) dopamine receptor (Homo sapiens, UniProt P14416); assay: Displacement of [3H]spiperone from wild type human cloned dopamine D2L receptor expressed in HEK293 cells
T1 sequence (P14416 whole entry): as the sequence (P14416 whole entry E181V/I183S) above, with V181E, S183I counted along it

[12] = tested on: HEK293; assay: Selectivity ratio of Ki for human cloned dopamine D2L receptor H6.55F mutant to Ki for wild type human cloned dopamine D2L receptor expressed in HEK293 cells; how it was run: as §1
[13] = Displacement of [3H]spiperone from human cloned dopamine D2L receptor V2.61F mutant expressed in HEK293 cells; how it was run: as §2
[14] = biological target: T2, D(3) dopamine receptor (Homo sapiens, UniProt P35462); assay: Displacement of [3H]spiperone from human cloned dopamine D3 receptor L2.64F mutant expressed in HEK293 cells
T2 sequence (P35462 whole entry): as the sequence (P35462 as listed by the source V87F) above, with S9G, F87V counted along it

[15] = Displacement of [3H]spiperone from human cloned dopamine D2L receptor H6.55A mutant expressed in HEK293 cells; how it was run: as §2
[16] = biological target: T3, D(4) dopamine receptor (Homo sapiens, UniProt P21917); assay: Displacement of [3H]spiperone from wild type human cloned dopamine D4 receptor expressed in HEK293 cells
T3 sequence (P21917 whole entry): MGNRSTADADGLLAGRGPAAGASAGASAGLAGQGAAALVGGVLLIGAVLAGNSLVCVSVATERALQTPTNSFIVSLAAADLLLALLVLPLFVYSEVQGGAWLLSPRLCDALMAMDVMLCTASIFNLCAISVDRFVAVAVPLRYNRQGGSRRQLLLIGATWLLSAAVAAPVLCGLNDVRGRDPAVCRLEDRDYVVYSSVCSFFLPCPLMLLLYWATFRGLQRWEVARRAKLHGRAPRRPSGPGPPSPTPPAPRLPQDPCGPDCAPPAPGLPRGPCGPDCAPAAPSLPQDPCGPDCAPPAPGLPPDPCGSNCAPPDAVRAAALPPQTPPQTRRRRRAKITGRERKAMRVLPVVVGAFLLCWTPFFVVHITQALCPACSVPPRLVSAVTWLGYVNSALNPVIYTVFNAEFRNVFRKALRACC

[17] = tested on: HEK293; assay: Selectivity ratio of Ki for human cloned dopamine D2L receptor V2.61F mutant to Ki for wild type human cloned dopamine D2L receptor expressed in HEK293 cells; how it was run: as §1
[18] = tested on: HEK293; assay: Selectivity ratio of Ki for human cloned dopamine D3 receptor V2.61F mutant to Ki for wild type human cloned dopamine D3 receptor expressed in HEK293 cells; how it was run: as §1
[19] = tested on: HEK293; assay: Selectivity ratio of Ki for human cloned dopamine D3 receptor FV3.28,3.29LM mutant to Ki for wild type human cloned dopamine D3 receptor expressed in HEK293 cells; how it was run: as §1
[20] = tested on: HEK293; assay: Selectivity ratio of Ki for human cloned dopamine D2L receptor D3.32E mutant to Ki for wild type human cloned dopamine D2L receptor expressed in HEK293 cells; how it was run: as §1
[21] = tested on: HEK293; assay: Selectivity ratio of Ki for human cloned dopamine D3 receptor V180E/S182I mutant to Ki for wild type human cloned dopamine D3 receptor expressed in HEK293 cells; how it was run: as §1
[22] = tested on: HEK293; assay: Selectivity ratio of Ki for human cloned dopamine D2L receptor FV3.28,3.29LM mutant to Ki for wild type human cloned dopamine D2L receptor expressed in HEK293 cells; how it was run: as §1
[23] = biological target: T2, D(3) dopamine receptor; assay: Displacement of [3H]spiperone from wild type human cloned dopamine D3 receptor expressed in HEK293 cells
[24] = biological target: D(3) dopamine receptor (Homo sapiens, UniProt P35462, D110E); assay: Displacement of [3H]spiperone from human cloned dopamine D3 receptor D3.32E mutant expressed in HEK293 cells
Chain of D(3) dopamine receptor (Homo sapiens, UniProt P35462, D110E) (P35462 as listed by the source D110E): as the sequence (P35462 as listed by the source V87F) above, with F87V, D110E counted along it

[25] = biological target: D(3) dopamine receptor (Homo sapiens, UniProt P35462, F106L/V107M/V87F); assay: Displacement of [3H]spiperone from human cloned dopamine D3 receptor V2.61F/FV3.28,3.29LM mutant expressed in HEK293 cells
Chain of D(3) dopamine receptor (Homo sapiens, UniProt P35462, F106L/V107M/V87F) (P35462 as listed by the source V87F/F106L/V107M): as the sequence (P35462 as listed by the source V87F) above, with F106L, V107M counted along it

[26] = tested on: HEK293; assay: Selectivity ratio of Ki for human cloned dopamine D2L receptor V2.61F/FV3.28,3.29LM mutant to Ki for wild type human cloned dopamine D2L receptor expressed in HEK293 cells; how it was run: as §1
[27] = tested on: HEK293; assay: Selectivity ratio of Ki for human cloned dopamine D2L receptor E181V/I183S mutant to Ki for wild type human cloned dopamine D2L receptor expressed in HEK293 cells; how it was run: as §1
[28] = tested on: CHO; assay: Selectivity ratio of Ki for human cloned dopamine D2L receptor to Ki for human cloned dopamine D3 receptor expressed in CHO cells
[29] = Displacement of [3H]spiperone from human cloned dopamine D2L receptor V2.61F/FV3.28,3.29LM mutant expressed in HEK293 cells; how it was run: as §2
[30] = Displacement of [3H]spiperone from human cloned dopamine D2L receptor D3.32E mutant expressed in HEK293 cells; how it was run: as §2
[31] = biological target: D(3) dopamine receptor (Homo sapiens, UniProt P35462, S182I/V180E); assay: Displacement of [3H]spiperone from human cloned dopamine D3 receptor V180E/S182I mutant expressed in HEK293 cells
Chain of D(3) dopamine receptor (Homo sapiens, UniProt P35462, S182I/V180E) (P35462 as listed by the source V180E/S182I): as the sequence (P35462 as listed by the source V87F) above, with F87V, V180E, S182I counted along it

[32] = tested on: HEK293; assay: Selectivity ratio of Ki for human cloned dopamine D2L receptor H6.55A mutant to Ki for wild type human cloned dopamine D2L receptor expressed in HEK293 cells; how it was run: as §1
[33] = biological target: T2, D(3) dopamine receptor; assay: Displacement of [3H]spiperone from human cloned dopamine D3 receptor FV3.28,3.29LM mutant expressed in HEK293 cells
[34] = Displacement of [3H]spiperone from human cloned dopamine D2L receptor L2.64F mutant expressed in HEK293 cells; how it was run: as §2
[35] = tested on: HEK293; assay: Selectivity ratio of Ki for human cloned dopamine D3 receptor D3.32E mutant to Ki for wild type human cloned dopamine D3 receptor expressed in HEK293 cells; how it was run: as §1
[36] = biological target: T2, D(3) dopamine receptor; assay: Displacement of [3H]spiperone from human cloned dopamine D3 receptor expressed in CHO cells
[37] = biological target: T1, D(2) dopamine receptor; assay: Displacement of [3H]spiperone from human cloned dopamine D2L receptor expressed in CHO cells
[38] = biological target: T3, D(4) dopamine receptor; assay: Displacement of [3H]spiperone from human cloned dopamine D4 receptor expressed in CHO cells
How it was run: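 Membranes from CHO cells stably expressing human D4 (Bmax 700-1800 fmol/mg). Curves fit by nonlinear regression, sigmoid model giving IC50 and slope; Ki ± SEM from 2-9 experiments in triplicate.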

Chain of D(3) dopamine receptor (Homo sapiens, UniProt P35462, H349A) (P35462 as listed by the source H349A): as the sequence (P35462 as listed by the source V87F) above, with F87V, H349A counted along it

Structure (SMILES)	Ki [2]	Ratio Ki [3]	Ki [6]	Ratio Ki [9]	Ki [10]	Ki [11]	Ki [13]	Ki [15]	Ratio Ki [17]	Ratio Ki [19]	Ratio Ki [22]	Ki [23]	Ki [25]	Ratio Ki [26]	Ratio Ki [28]	Ki [29]	Ki [30]	Ratio Ki [32]	Ki [33]	Ki [34]	other results
Clc1ccc(N2CCN(Cc3cc4ccccn4n3)CC2)cc1	9200 nM	0.009	300 nM	1500	1600 nM	2300 nM	1200 nM	320 nM	0.53	0.09	0.13	8300 nM	76 nM	0.03	0.64	66 nM	5100 nM	0.14	730 nM	2000 nM	Ki [1]: 46 nM; Ratio Ki [4]: 0.89; Ratio Ki [5]: 0.19; Ki [7]: 47000 nM; Ratio Ki [8]: 0.005; Ratio Ki [12]: 0.7; Ki [14]: 1600 nM; Ki [16]: 6.8 nM; Ratio Ki [18]: 1.1; Ratio Ki [20]: 2.2; Ratio Ki [21]: 0.31; Ki [24]: 12000 nM; Ratio Ki [27]: 19; Ki [31]: 2500 nM; Ratio Ki [35]: 1.4
COc1ccccc1N1CCN(CCCNC(=O)c2cnn3ccccc23)CC1	–	–	110 nM	–	69 nM	–	450 nM	1.6 nM	–	–	–	–	–	–	–	83 nM	720 nM	–	–	390 nM	–
CSc1ccccc1N1CCN(CCCNC(=O)c2cnn3ccccc23)CC1	740 nM	0.31	35 nM	0.16	17 nM	2.2 nM	100 nM	0.1 nM	45	12	16	26 nM	320 nM	9	0.08	20 nM	160 nM	0.05	430 nM	660 nM	Ki [1]: 3.4 nM; Ratio Ki [4]: 303; Ratio Ki [5]: 17; Ki [7]: 26 nM; Ratio Ki [8]: 0.5; Ki [36]: 18 nM; Ratio Ki [12]: 7.7; Ki [14]: 740 nM; Ki [16]: 26 nM; Ratio Ki [18]: 29; Ratio Ki [20]: 74; Ratio Ki [21]: 0.13; Ki [24]: 650 nM; Ki [37]: 1.4 nM; Ratio Ki [27]: 12; Ki [31]: 8 nM; Ki [38]: 8.8 nM; Ratio Ki [35]: 25
Clc1ccc(N2CCN(CCCCCc3cc4ccccn4n3)CC2)cc1	1900 nM	5.1	1100 nM	3.5	–	220 nM	740 nM	170 nM	3.3	2.4	4.9	220 nM	1100 nM	2.1	0.43	470 nM	–	0.74	530 nM	–	Ki [36]: 370 nM; Ratio Ki [18]: 8.8; Ki [37]: 160 nM; Ki [38]: 46 nM
COc1ccccc1N1CCN(Cc2cc3ccccn3n2)CC1	2300 nM	0.07	46 nM	230	590 nM	350 nM	94 nM	63 nM	0.27	0.06	0.13	770 nM	51 nM	0.15	0.23	54 nM	1500 nM	0.18	44 nM	610 nM	Ki [1]: 61 nM; Ratio Ki [4]: 1.8; Ratio Ki [5]: 0.9; Ki [7]: 3600 nM; Ratio Ki [8]: 0.08; Ki [36]: 1200 nM; Ratio Ki [12]: 1.2; Ki [14]: 720 nM; Ki [16]: 2.3 nM; Ratio Ki [18]: 3; Ratio Ki [20]: 4.4; Ratio Ki [21]: 0.44; Ki [24]: 680 nM; Ki [37]: 280 nM; Ratio Ki [27]: 10.5; Ki [31]: 340 nM; Ki [38]: 1.2 nM; Ratio Ki [35]: 0.9
CSc1ccccc1N1CCN(CCCCNC(=O)c2cc3ccccn3n2)CC1	230 nM	80	65 nM	0.25	160 nM	37 nM	130 nM	11 nM	3.4	36	1.8	160 nM	18 nM	0.7	46	–	1300 nM	0.3	33 nM	120 nM	Ki [1]: 0.76 nM; Ratio Ki [4]: 3; Ratio Ki [5]: 66; Ki [7]: 130 nM; Ratio Ki [8]: 1.3; Ki [36]: 0.35 nM; Ratio Ki [12]: 4.3; Ki [14]: 58 nM; Ki [16]: 310 nM; Ratio Ki [20]: 34; Ratio Ki [21]: 1.5; Ki [24]: 0.5 nM; Ki [37]: 16 nM; Ratio Ki [27]: 3.4; Ki [31]: 40 nM; Ki [38]: 65 nM
COc1ccccc1N1CCN(CCCCNC(=O)c2cc3ccccn3n2)CC1	–	–	220 nM	–	340 nM	–	920 nM	21 nM	–	–	–	–	–	–	–	120 nM	3500 nM	–	–	940 nM	–
